These results are taken from ChEMBL document CHEMBL4382192, “Discovery of a potent dual ALK and EGFR T790M inhibitor” (Eur J Med Chem, 2017).

Experiment [1] concerns the target Tyrosine-protein kinase ZAP-70 (Homo sapiens) (UniProt P43403). Nature of the experiment: Binding affinity to wild-type human partial length ZAP70 (D20 to G299 residues) expressed in mammalian expression system assessed as residual binding level at 1 uM by Kinomescan method relative to control.
For experiment [2], the system named is Tyrosine-protein kinase ABL1 (Homo sapiens), P00519 [T315I]. Nature of the experiment: Binding affinity to human non-phosphorylated ABL1 T315I mutant (S229 to K512 residues) expressed in mammalian expression system assessed as residual binding level at 1 uM by Kinomescan method relative to control. The method, boiled down:
(§1)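 Kinome-wide selectivity panel run by the KINOMEscan method, with the test compound at a single concentration of 1 μM. Wild-type and mutant kinases were profiled in the same screen.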

Experiment [3] addresses Insulin-like growth factor 1 receptor (Homo sapiens) (UniProt P08069). Nature of the experiment: Binding affinity to wild-type human partial length IGF1R (L972 to D1294 residues) expressed in bacterial expression system assessed as residual binding level at 1 uM by Kinomescan method relative to control.
Experiment [4] concerns the target LIM domain kinase 2 (Homo sapiens) (UniProt P53671). Nature of the experiment: Binding affinity to wild-type human full length LIMK2 (M1 to P638 residues) expressed in bacterial expression system assessed as residual binding level at 1 uM by Kinomescan method relative to control. The procedure, abridged: (§2)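 Single-point kinome-wide KINOMEscan binding panel, test compound at 1 μM, run by the provider's standard protocol.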

The target in experiment [5] is Citron Rho-interacting kinase (Homo sapiens) (UniProt O14578). Nature of the experiment: Binding affinity to wild-type human partial length CIT (M68 to E432 residues) expressed in bacterial expression system assessed as residual binding level at 1 uM by Kinomescan method relative to control.
Experiment [6] has as its target Proto-oncogene tyrosine-protein kinase receptor Ret (Homo sapiens) (UniProt P07949). Nature of the experiment: Binding affinity to wild-type human partial length RET (E713 to D1014 residues) expressed in bacterial expression system assessed as residual binding level at 1 uM by Kinomescan method relative to control.
The target of experiment [7] is Ephrin type-B receptor 4 (Homo sapiens) (UniProt P54760). Nature of the experiment: Binding affinity to wild-type human partial length EPHB4 (H585 to G892 residues) expressed in bacterial expression system assessed as residual binding level at 1 uM by Kinomescan method relative to control.
Chain of Ephrin type-B receptor 4 (Homo sapiens) (P54760 whole entry, the tested form may be a part): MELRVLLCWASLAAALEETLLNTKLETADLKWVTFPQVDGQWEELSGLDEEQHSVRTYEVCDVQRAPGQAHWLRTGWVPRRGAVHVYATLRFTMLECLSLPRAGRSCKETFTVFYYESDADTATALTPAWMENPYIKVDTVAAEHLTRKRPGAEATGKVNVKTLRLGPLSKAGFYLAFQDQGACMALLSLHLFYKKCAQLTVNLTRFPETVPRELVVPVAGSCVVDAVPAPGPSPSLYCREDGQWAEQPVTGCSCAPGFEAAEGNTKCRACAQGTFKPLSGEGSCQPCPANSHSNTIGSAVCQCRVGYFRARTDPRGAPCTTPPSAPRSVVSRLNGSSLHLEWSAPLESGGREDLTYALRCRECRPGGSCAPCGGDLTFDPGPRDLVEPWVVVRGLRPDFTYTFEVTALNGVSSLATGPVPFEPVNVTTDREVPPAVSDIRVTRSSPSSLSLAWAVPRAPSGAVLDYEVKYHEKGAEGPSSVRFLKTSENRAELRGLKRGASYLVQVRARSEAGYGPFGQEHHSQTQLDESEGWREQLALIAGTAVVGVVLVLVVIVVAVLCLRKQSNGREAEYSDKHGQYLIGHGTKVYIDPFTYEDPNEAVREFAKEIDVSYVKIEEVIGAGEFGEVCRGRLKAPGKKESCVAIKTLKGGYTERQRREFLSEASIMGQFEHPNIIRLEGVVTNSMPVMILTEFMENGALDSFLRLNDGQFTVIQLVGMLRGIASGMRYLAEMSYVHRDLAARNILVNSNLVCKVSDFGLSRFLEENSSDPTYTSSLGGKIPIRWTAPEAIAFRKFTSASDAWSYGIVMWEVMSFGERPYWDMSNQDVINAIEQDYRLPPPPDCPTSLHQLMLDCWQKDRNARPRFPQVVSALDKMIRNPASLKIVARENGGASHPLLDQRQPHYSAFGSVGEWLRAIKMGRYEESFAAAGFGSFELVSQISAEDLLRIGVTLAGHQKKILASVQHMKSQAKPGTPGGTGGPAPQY
In experiment [8] the target is Mitotic checkpoint serine/threonine-protein kinase BUB1 (Homo sapiens) (UniProt O43683). Briefly: Binding affinity to wild-type human partial length BUB1 (Q724 to K1085 residues) expressed in mammalian expression system assessed as residual binding level at 1 uM by Kinomescan method relative to control.
The target of experiment [9] is Serine/threonine-protein kinase ICK (Homo sapiens) (UniProt Q9UPZ9). Nature of the experiment: Binding affinity to wild-type human partial length ICK (M1 to P314 residues) expressed in mammalian expression system assessed as residual binding level at 1 uM by Kinomescan method relative to control.
Chain of Serine/threonine-protein kinase ICK (Homo sapiens) (Q9UPZ9 whole entry, the tested form may be a part): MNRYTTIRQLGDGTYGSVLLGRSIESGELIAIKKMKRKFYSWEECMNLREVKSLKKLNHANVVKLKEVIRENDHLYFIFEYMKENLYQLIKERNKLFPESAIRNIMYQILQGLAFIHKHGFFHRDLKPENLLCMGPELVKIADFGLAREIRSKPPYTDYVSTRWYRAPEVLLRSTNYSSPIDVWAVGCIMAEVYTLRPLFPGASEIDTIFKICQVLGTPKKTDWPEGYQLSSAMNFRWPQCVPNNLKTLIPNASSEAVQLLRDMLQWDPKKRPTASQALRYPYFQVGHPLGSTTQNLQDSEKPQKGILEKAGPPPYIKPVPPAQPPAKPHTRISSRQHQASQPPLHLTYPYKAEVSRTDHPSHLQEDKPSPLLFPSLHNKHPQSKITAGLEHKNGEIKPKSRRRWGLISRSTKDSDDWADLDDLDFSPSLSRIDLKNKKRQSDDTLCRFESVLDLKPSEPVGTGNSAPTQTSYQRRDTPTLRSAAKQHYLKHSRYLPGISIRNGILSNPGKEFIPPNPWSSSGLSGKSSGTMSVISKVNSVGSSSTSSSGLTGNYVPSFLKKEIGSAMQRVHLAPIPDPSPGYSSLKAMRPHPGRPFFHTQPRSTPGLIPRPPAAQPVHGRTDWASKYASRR
Experiment [10] deals with Tyrosine-protein kinase ABL1 (Homo sapiens), P00519 [E255K]. Nature of the experiment: Binding affinity to human phosphorylated ABL1 E255K mutant (S229 to K512 residues) expressed in mammalian expression system assessed as residual binding level at 1 uM by Kinomescan method relative to control. The procedure, abridged: as §1
Experiment [11] concerns the target Maternal embryonic leucine zipper kinase (Homo sapiens) (UniProt Q14680). Nature of the experiment: Binding affinity to wild-type human full length MELK (M1 to V651 residues) expressed in bacterial expression system assessed as residual binding level at 1 uM by Kinomescan method relative to control. The method, boiled down: as §2
Experiment [12] has as its target Tyrosine-protein kinase Fyn (Homo sapiens) (UniProt P06241). Nature of the experiment: Binding affinity to wild-type human partial length FYN (T243 to L534 residues) expressed in bacterial expression system assessed as residual binding level at 1 uM by Kinomescan method relative to control.
In experiment [13] the target is Dual specificity mitogen-activated protein kinase kinase 7 (Homo sapiens) (UniProt O14733). Briefly: Binding affinity to wild-type human full length MKK7 (M1 to R419 residues) expressed in mammalian expression system assessed as residual binding level at 1 uM by Kinomescan method relative to control. The method, boiled down: as §2
Chain of Dual specificity mitogen-activated protein kinase kinase 7 (Homo sapiens) (O14733 whole entry, the tested form may be a part): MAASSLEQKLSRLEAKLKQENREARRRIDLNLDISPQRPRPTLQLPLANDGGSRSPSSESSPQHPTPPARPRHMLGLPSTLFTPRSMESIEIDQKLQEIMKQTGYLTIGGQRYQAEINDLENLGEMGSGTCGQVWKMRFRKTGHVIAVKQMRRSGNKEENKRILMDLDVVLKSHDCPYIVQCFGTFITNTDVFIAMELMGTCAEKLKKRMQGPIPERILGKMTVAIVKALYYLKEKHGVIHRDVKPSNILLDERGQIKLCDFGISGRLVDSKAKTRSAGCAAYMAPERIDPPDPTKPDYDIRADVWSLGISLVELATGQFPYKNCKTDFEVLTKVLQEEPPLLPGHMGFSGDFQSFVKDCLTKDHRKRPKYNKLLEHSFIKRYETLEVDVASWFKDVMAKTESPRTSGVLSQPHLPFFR
Experiment [14] addresses Ribosomal protein S6 kinase alpha-3 (Homo sapiens) (UniProt P51812). Briefly: Binding affinity to wild-type human partial length N-terminal RSK2 kinase domain 1 (M1 to D394 residues) expressed in mammalian expression system assessed as residual binding level at 1 uM by Kinomescan method relative to control.

Chain of Proto-oncogene tyrosine-protein kinase receptor Ret (Homo sapiens) (P07949 whole entry, the tested form may be a part): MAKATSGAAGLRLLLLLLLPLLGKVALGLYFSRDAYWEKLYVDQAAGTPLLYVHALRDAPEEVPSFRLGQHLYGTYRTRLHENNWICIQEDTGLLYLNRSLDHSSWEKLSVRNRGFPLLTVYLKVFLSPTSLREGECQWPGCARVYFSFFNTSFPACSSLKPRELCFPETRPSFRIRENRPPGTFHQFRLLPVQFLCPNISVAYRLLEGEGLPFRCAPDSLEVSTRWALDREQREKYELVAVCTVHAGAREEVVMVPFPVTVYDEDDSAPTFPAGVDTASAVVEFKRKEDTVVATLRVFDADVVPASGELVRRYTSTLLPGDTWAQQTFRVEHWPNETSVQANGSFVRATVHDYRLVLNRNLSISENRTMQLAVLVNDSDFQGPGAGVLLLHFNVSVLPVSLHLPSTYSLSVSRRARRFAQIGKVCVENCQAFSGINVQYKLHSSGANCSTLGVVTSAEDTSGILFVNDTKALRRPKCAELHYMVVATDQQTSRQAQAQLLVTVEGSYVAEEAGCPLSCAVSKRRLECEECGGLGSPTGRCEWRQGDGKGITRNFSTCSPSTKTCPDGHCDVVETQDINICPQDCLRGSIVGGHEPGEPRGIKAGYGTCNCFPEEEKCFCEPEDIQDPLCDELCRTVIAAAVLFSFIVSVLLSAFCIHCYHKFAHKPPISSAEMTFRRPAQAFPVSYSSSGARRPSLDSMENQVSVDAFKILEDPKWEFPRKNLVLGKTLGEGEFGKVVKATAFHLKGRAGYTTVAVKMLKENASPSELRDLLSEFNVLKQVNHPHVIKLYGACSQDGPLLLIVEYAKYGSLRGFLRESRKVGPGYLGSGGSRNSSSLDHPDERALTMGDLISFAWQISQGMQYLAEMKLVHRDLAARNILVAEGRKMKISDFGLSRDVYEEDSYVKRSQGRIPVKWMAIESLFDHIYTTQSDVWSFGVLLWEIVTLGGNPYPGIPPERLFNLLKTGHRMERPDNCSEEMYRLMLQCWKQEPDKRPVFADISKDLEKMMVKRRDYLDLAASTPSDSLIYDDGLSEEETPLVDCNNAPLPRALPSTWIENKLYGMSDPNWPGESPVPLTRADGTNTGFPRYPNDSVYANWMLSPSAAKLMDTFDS
Chain of LIM domain kinase 2 (Homo sapiens) (P53671 whole entry, looked up, the tested form may be a part): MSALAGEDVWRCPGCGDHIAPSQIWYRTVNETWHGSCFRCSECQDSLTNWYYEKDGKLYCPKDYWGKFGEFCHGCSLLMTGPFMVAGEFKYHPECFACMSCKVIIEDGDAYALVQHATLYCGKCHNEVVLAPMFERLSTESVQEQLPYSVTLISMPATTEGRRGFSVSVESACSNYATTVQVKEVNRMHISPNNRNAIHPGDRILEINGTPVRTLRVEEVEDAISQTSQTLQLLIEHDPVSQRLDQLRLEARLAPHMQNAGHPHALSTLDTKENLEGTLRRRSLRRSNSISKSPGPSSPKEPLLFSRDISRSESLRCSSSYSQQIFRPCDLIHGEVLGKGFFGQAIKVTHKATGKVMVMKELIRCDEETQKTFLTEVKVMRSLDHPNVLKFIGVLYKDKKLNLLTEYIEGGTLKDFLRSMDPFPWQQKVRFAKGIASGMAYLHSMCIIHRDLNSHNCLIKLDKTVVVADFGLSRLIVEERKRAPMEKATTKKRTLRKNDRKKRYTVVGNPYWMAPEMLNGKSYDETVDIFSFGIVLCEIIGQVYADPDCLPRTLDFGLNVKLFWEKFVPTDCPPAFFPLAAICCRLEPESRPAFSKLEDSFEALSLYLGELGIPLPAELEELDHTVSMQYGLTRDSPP
Chain of Tyrosine-protein kinase Fyn (Homo sapiens) (P06241 2-537 limits assumed): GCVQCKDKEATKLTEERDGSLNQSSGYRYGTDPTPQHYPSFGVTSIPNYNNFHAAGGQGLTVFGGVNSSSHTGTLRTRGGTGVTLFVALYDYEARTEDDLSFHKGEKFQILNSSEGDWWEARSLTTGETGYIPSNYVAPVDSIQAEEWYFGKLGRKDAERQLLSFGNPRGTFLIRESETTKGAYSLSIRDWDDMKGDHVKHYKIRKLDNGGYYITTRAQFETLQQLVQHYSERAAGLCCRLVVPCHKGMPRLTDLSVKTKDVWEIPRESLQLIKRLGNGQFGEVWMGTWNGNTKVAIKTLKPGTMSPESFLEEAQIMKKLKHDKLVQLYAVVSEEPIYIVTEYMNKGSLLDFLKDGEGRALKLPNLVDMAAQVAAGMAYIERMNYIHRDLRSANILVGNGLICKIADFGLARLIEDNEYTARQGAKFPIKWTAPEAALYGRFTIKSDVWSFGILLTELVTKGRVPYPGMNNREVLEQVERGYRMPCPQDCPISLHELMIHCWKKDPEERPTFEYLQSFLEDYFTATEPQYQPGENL
Chain of Ribosomal protein S6 kinase alpha-3 (Homo sapiens) (P51812 whole entry, the tested form may be a part): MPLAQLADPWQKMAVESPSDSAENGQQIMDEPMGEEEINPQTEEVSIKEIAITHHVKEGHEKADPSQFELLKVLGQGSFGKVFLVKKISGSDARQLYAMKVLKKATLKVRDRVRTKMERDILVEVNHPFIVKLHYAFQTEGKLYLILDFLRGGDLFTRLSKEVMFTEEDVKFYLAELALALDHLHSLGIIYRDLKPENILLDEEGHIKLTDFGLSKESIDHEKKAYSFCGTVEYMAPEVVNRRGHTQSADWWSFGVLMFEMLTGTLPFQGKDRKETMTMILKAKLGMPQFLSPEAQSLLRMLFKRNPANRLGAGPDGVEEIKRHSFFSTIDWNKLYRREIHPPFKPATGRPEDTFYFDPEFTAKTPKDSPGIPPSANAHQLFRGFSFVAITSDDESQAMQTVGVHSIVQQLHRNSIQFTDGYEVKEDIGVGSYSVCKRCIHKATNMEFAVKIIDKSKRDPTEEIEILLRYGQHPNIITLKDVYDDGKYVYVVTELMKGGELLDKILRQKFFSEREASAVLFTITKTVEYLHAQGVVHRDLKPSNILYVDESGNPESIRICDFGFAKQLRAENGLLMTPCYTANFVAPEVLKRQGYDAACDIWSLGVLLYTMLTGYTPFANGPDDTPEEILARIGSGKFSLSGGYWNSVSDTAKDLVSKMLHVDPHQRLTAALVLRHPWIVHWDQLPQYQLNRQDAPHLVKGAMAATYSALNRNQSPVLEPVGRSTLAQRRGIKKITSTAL

With `C=CC(=O)Nc1cc(Nc2ncc(Cl)c(Nc3ccccc3S(=O)(=O)C(C)C)n2)c(OC)cc1N(C)CCN(C)C`, the Activity in [1] worked out at 77%; in [2] it was 0.9%; in experiment [3] it was 0.55%; in experiment [4] it was 73%; in experiment [5] it was 99%; in [6], 13%. Also, the Activity in experiment [7] is 76%; in [8], 87%; in experiment [9], 65%; in [10], 12%; in [11], 54%; in experiment [12] it was 46%. Further, the Activity in experiment [13] stood at 77%; in experiment [14], 1.7%.
